Screening results (PubChem)
Sampled rows, rich in hits. Any-hit rate of the full collection: about 4.3%.
OX1R antag-1 – OX1R (human) antagonism | O43613 | OX1R-expressing cells, FRET antagonist read-out | inhibition, % at 6.6 µM | 1.8% of 330,000 active; in the data active means inhibition mostly above about 38%, no sharp cut-off; inactive means mostly below about 40%
OX1R antag-2 – human HCRTR1 antagonism; O43613; CHO/OX1R cells, Fluo-8 calcium fluorescence, orexin A; inhibition, % at 5 µM; 0.43% of 330,000 active; AID 434989;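 active means inhibition above its plate's threshold, mean inhibition of all tested compounds on the plate plus 3 SD, cut at about 37% in these data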
TAAR1 ag – agonists of human TAAR1; AID 624467; activation, % at 3 µM; Q96RJ0; CHO RD-HGA16 TAAR1, Fluo-8 calcium fluorescence; vehicle wells 0%, saturating PEA agonist 100%; 0.99% of 360,000 active;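 active means activation above the mean activation of all test compounds in the run plus 3 SD, cut at about 38% in these data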
Target sequence (Q96RJ0 whole entry, looked up): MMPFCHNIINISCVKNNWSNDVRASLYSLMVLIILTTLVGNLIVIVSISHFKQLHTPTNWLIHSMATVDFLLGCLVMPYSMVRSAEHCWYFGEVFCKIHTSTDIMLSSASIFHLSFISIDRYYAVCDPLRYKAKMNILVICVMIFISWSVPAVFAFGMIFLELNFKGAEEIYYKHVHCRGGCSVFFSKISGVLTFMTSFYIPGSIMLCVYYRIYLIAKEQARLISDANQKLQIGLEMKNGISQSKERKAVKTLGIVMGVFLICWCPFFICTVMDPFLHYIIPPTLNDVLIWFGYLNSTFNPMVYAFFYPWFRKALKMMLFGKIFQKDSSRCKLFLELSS
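System: CHO RD-HGA16 cells carrying human TAAR1 plus Gα16; Incubation: 17-24 h seeding, 75 min 37 °C dye, 30 min RT; Measured by: Fluo-8 fluorescence, 5 s baseline then 140 s kinetic read; Control set: DMSO and PEA EC100; Replication: single well for each compound.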
CHO parental Ca – counter-screen for OX1R antagonists: effect in parental CHO cells; inhibition, % at 5.6 µM; 0.63% of 330,000 active; AID 463079; parental CHO-K1, ATP-induced calcium, Fluo-8 fluorescence;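 active means inhibition above that plate's mean sample inhibition plus 3 SD, cut at about 26% in these data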
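Material: Parental CHO cells | Reagent: ATP | Compound dosing: Single nominal dose of 5.6 µM per compound | Detection: Intracellular calcium via Fluo-8 no-wash fluorescent dye | Read-out: % inhibition of ATP-induced calcium mobilization | Benchmarks: Low control ATP plus DMSO, high control DMSO only | Replicates: Singlicate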
GalR3 antag – antagonists of human GalR3; HEK293 GalR3-CNG cAMP membrane potential fluorescence; galR3 body fused to GalR1 C-terminus; inhibition, % at 3 µM; 0.44% of 360,000 active; AID 651719;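 active means inhibition above the screen-wide average plus 3 SD, cut at about 13% in these data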;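 further: forskolin and galanin both at EC90 stimulate the cells; cAMP rise reported by CNG channel membrane potential dye signal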
TAAR1 antag – antagonists of human TAAR1 | 1.5% of 360,000 active | CHO RD-HGA16 TAAR1, Fluo-8 calcium fluorescence, antagonist | Q96RJ0 | inhibition, % at 3 µM;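 active means inhibition above a per-plate cutoff, the mean inhibition of test compounds on that plate plus 3 SD, cut at about 49% in these data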
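Test system – hTAAR1-expressing CHO RD-HGA16 cells, Gα16-coupled · Reagent – β-PEA at EC80 concentration, post-compound challenge · Compound dosing – 3 µM, single point · Timing – 140 s kinetic read after compound, 140 s after agonist · Detection – Fluo-8 intracellular calcium dye fluorescence, real-time kinetic reads · Control set – DMSO and EC80 PEA controls · Repeats – n of 1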
Large screens that a line does not name were inactive.

CN(CC(=O)N1CCc2ccccc21)S(=O)(=O)c1cccc2cccnc12	OX1R antag-1 60.0
CCCCCCCCN1C(=O)[C@@H](CC(=O)NCc2cccs2)C[C@@]2(C(=O)OC)C1=C[C@H](C(C)(C)C)O[C@@H]2C	none (no result: OX1R antag-1, OX1R antag-2, CHO parental Ca)
O=C(COc1ccccc1)NC(=S)Nc1cccc2c(O)cccc12	TAAR1 ag 42.2 (no result: OX1R antag-1, OX1R antag-2, CHO parental Ca)
Cc1ccc2[nH]c(=O)c(CN(C(=O)c3cccc([N+](=O)[O-])c3)C(C)C)cc2c1	OX1R antag-1 51.4
COc1ccc(/C=C2\CCCc3c2nc2ccccc2c3C(=O)O)cc1OC	OX1R antag-1 63 (no result: TAAR1 ag, GalR3 antag, TAAR1 antag)
CC(=O)c1cccc(NC(=O)c2ccoc2C)c1	none
COc1ccc(Nc2oc(COc3ccc(C)cc3)nc2C#N)cc1	CHO parental Ca 38
Cc1ccc(S(=O)(=O)Nc2ccc(C(=O)N3CCOCC3)cc2)cc1	none
CCc1c(-c2ccccc2)ncn1CCc1ccccc1OC	none (no result: OX1R antag-1, OX1R antag-2, CHO parental Ca)
OC(CNCCc1ccccc1)COc1ccc(OCC(O)CNCCc2ccccc2)cc1 (stereo not drawn)	none
CC(C)(C)CN1CCNC[C@H]1Cc1cccc2ccccc12	none
O=C(Nc1ccccc1F)c1ccc2snnc2c1	OX1R antag-1 71.2
CCCCn1nnnc1C(c1ccccc1)N1CCN(c2ccc(C(F)(F)F)cc2[N+](=O)[O-])CC1 (stereo not drawn)	none (no result: OX1R antag-1, OX1R antag-2, CHO parental Ca)
Cc1ccccc1Nc1nn2c(=O)c3ccccc3nc2s1	none
CCCNC(=O)c1cc2c(c(-c3cccc(-c4ccc(F)cc4)c3)n1)[C@@H](CCO)N(S(=O)C(C)(C)C)C2 (stereo partly drawn)	TAAR1 antag 49.4 (no result: OX1R antag-1, OX1R antag-2, CHO parental Ca)
Cc1ccc(C)c(NC(=O)c2ccccc2NS(=O)(=O)c2cc([N+](=O)[O-])ccc2C)c1	OX1R antag-1 55
O=C1Nc2ccccc2C1=Nc1cccc([N+](=O)[O-])c1	none
CCCCN(CCCC)Cc1cc(=O)oc2ccc3ccccc3c12	none (no result: OX1R antag-1, OX1R antag-2, CHO parental Ca)
O=C(CSCc1ccc(Br)cc1)NCCc1ccccc1	TAAR1 ag 40.4
O=C1NCCCC1C(=O)N/N=C/c1ccc([N+](=O)[O-])cc1 (stereo not drawn)	OX1R antag-1 53.6
O=C(Nc1cccc(C(F)(F)F)c1)C1CCCN1S(=O)(=O)c1cccc2cccnc12 (stereo not drawn)	OX1R antag-1 91.3, OX1R antag-2 80.1
Cc1ccc(NC(=O)CN(C)S(=O)(=O)c2cccc3cccnc23)cc1C	OX1R antag-1 39.1 (no result: GalR3 antag)
COc1ccccc1C(=O)NCCC(=O)NC1CCCCCC1	none
O=[N+]([O-])c1cc(C(F)(F)F)ccc1N1CCN(S(=O)(=O)c2ccc3ccccc3c2)CC1	GalR3 antag 16.5
O=C(CN1C(=O)C(c2ccc(F)cc2)=NC12CCCC2)Nc1ccc(F)cc1	CHO parental Ca 27.4 (no result: GalR3 antag)
CCOc1ccc(NC(=O)c2ccc3c(c2)S(=O)(=O)N=C2CCCCCN23)cc1	none (no result: OX1R antag-1, OX1R antag-2, CHO parental Ca)
Cc1cc(C)n2nc(C(=O)OCC(=O)NC3CCS(=O)(=O)C3)nc2n1 (stereo not drawn)	none (no result: OX1R antag-1, OX1R antag-2, CHO parental Ca)
COc1ccc(-c2sc3ccccc3c2C#CCCO)cc1	none
CC(C)c1ccccc1-n1c(SCC(=O)N2CCc3ccccc3C2)nc2ccccc2c1=O	OX1R antag-1 73.3
COc1cccc2[nH]c3c(Cl)ncnc3c12	none
COc1cc(C(=O)Nc2nccs2)c(Br)c(OC)c1OC	TAAR1 antag 51
CCOC(=O)n1ccc(C(=O)Nc2ccccc2F)n1	CHO parental Ca 29.0
COc1ccc(NC(=O)CSc2nc3ccsc3c(=O)n2CCCCCC(=O)O)cc1	TAAR1 antag 50
C[C@H](O)[C@@H]1C(=O)N2CCc3ccc(N4CCN(C)CC4)cc3[C@@H]2C[C@@H]1N(C)C(=O)c1cccnc1	none (no result: OX1R antag-1, OX1R antag-2, CHO parental Ca)
COc1ccc(N2CCN(c3ncnc4c3[nH]c3ccccc34)CC2)cc1	OX1R antag-1 89, OX1R antag-2 71, CHO parental Ca 75, TAAR1 antag 67
CN1CCN(C(=O)c2cc3c(c(-c4cccc(C#CC(C)(C)O)c4)n2)[C@H](CCO)N(S(=O)C(C)(C)C)C3)CC1 (stereo partly drawn)	none (no result: OX1R antag-1, OX1R antag-2, CHO parental Ca)
